Activity calls are given as the source filed them. The rule behind the calls is not given here.
Experiments:
[1] = Stabilization of 5'-FAM/3'-TAMRA labeled c-Myc Pu22 G-quadruplex DNA (unknown origin) assessed as change in melting temperature at 2 uM by FRET assay
How it was run: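 FRET melting of FAM/TAMRA-labelled FPu22T (0.2 μM) in 10 mM Tris-HCl pH 7.4 with 2 mM KCl, ligand 2 μM, in a real-time PCR machine. Excitation 470 nm, emission 530 nm, read every 1 °C from 37 to 99 °C after 30 s hold at each step; ΔTm versus probe alone.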

[2] = Inhibition of NM23-H2 binding to 5'-FAM labeled c-Myc Pu27 G-quadruplex DNA (unknown origin) at 10 uM preincubated for 1 hr followed by NM23-H2 addition by electrophoretic mobility shift assay relative to control
How it was run: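 Annealed labeled Pu27 (1.5 μM) preincubated 1 h at 25 °C with 10 μM ligand or 5% DMSO. Recombinant His-tagged NM23-H2 (0.5 μM, E. coli BL21, nickel-purified) then added for 1 h at 37 °C. Complexes resolved on 5% native polyacrylamide gel in 0.5× TBE at 4 °C. Inhibition taken as loss of complex band intensity versus no-compound band set at 100%. Run three times.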

Homo sapiens [3] = species on record: Homo sapiens; experiment: Effect on c-Myc DNA translocated chromosome product in human Raji cells assessed as decrease in amplification of exon-2 after 12 hrs by RT-PCR method; format: cell-based
How it was run: (§1)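 RAJI cells, which retain NHE III1, and CA46 cells, which lack NHE III1 and the P1/P2 promoters, were exposed to graded compound concentrations for 12 h. Total RNA (2 μg) was reverse-transcribed with oligo dT18 and M-MLV. c-MYC exons 1 and 2, NM23-H2 and β-actin were amplified by real-time PCR against untreated cells. Three repeats were done; two-tailed unpaired t-test.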

Homo sapiens [4] = species on record: Homo sapiens; experiment: Stabilization of c-Myc G-quadruplex DNA in human CA46 cells assessed as decrease in amplification of exon-1 up to 4 uM after 12 hrs by RT-PCR method; format: cell-based
How it was run: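 Exon-specific assay: RAJI and CA46 cells exposed to various ligand concentrations for 12 h; total RNA (2 μg) reverse-transcribed with oligo dT18 and M-MLV (42 °C 1 h). c-MYC exon 1 and exon 2, NM23-H2 and β-actin amplified by real-time PCR, products run on 1% agarose; untreated cells as control; three repeats, two-tailed unpaired t test.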

Homo sapiens [5] = species on record: Homo sapiens; experiment: Effect on c-Myc DNA translocated chromosome product in human CA46 cells assessed as decrease in amplification of exon-2 up to 4 uM after 12 hrs by RT-PCR method; format: cell-based; how it was run: as §1
CCRF-CEM = experiment: Antiproliferative activity against human CCRF-CEM cells after 12 hrs by MTT assay; format: functional, cell-based
How it was run: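 RAJI, CCRF-CEM and U266B1 cells were seeded at 5 × 10^3 cells per well and exposed to compound for 12 h, with a DMSO vehicle control. MTT at 0.5 mg/mL was added for 4 h at 37 °C, then lysis solution overnight at 37 °C, and A570 was read. Assays were run in triplicate. IC50 was taken from the percentage survival relative to the negative control.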

Homo sapiens [6] = species on record: Homo sapiens; experiment: Stabilization of c-Myc G-quadruplex DNA in human Raji cells assessed as downregulation of c-Myc protein level after 6 hrs by Western blot method; format: cell-based
How it was run: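 Western blot of RAJI cells treated either with 1 μM for 6, 12, 24 and 48 h or with graded concentrations for 6 h. Lysed in 1% NP-40, 50 μg protein/lane on 3–12% SDS-PAGE, nitrocellulose, probed for c-MYC, NM23-H2, GAPDH loading control, HRP secondary with ECL; untreated control, three replicates.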

Homo sapiens [7] = species on record: Homo sapiens; experiment: Inhibition of NM23-H2 binding to c-Myc G-quadruplex DNA in human Raji cells up to 4 uM after 6 hrs by ChIP-PCR method; format: cell-based
Raji [8] = experiment: Antiproliferative activity against human Raji cells measured every 3 days up to 15 days; format: functional, cell-based
How it was run: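 RAJI cells (1.0 × 10^5 per well, six-well plates) were exposed every 3 days to a subcytotoxic ligand concentration or 0.1% DMSO. At each point cells were counted and viability checked, then flasks were reseeded at 1.0 × 10^5 cells. This continued for 15 days.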

Raji [9] = experiment: Cell cycle arrest in human Raji cells assessed as accumulation at S phase after 6 hrs by propidium iodide staining based flow cytometry (reference value: 32.2%); format: functional
Raji [10] = experiment: Cell cycle arrest in human Raji cells assessed as accumulation at S phase after 12 hrs by propidium iodide staining based flow cytometry (reference value: 32.2%); format: functional
Raji [11] = experiment: Cell cycle arrest in human Raji cells assessed as accumulation at S phase after 24 hrs by propidium iodide staining based flow cytometry (reference value: 32.2%); format: functional
Raji [12] = experiment: Induction of apoptosis in human Raji cells assessed as late apoptotic cells at 1 uM after 12 hrs by Annexin V-FITC/propidium iodide staining based flow cytometry relative to control; format: functional
How it was run: (§2)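 RAJI cells exposed to compound or control medium for 12 or 48 h were washed in PBS and resuspended in binding buffer. They were stained with FITC annexin V and PI for 15 min in the dark, and fluorescence was measured by flow cytometry.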

Raji [13] = experiment: Induction of apoptosis in human Raji cells assessed as early apoptotic cells at 0.5 uM after 48 hrs by Annexin V-FITC/propidium iodide staining based flow cytometry (reference value: 1.8%); format: functional; how it was run: as §2
Raji [14] = experiment: Induction of apoptosis in human Raji cells assessed as necrotic cells at 0.5 uM after 48 hrs by Annexin V-FITC/propidium iodide staining based flow cytometry relative to control; format: functional; how it was run: as §2
Raji [15] = experiment: Induction of apoptosis in human Raji cells assessed as downregulation of Cyclin D3 expression after 12 hrs by Western blot method; format: functional, cell-based
How it was run: (§3)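 After compound exposure (12 h for cell-cycle and apoptosis markers), RAJI cells were lysed in 1% NP-40 buffer. Protein at 50 μg per lane was run on 3–12% SDS-PAGE and transferred to nitrocellulose. Blots were probed with primary antibodies (GAPDH as loading reference) and detected with an HRP secondary and enhanced chemiluminescence.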

Raji [16] = experiment: Induction of apoptosis in human Raji cells assessed as downregulation of CDK6 expression after 12 hrs by Western blot method; format: functional, cell-based; how it was run: as §3
Raji [17] = experiment: Induction of apoptosis in human Raji cells assessed as upregulation of p27 expression up to 4 uM after 12 hrs by Western blot method; format: functional, cell-based; how it was run: as §3
Raji [18] = experiment: Induction of apoptosis in human Raji cells assessed as upregulation of cleaved PARP expression up to 4 uM after 12 hrs by Western blot method; format: functional, cell-based; how it was run: as §3
Raji [19] = experiment: Induction of apoptosis in human Raji cells assessed as upregulation of cleaved caspase-9 expression up to 4 uM after 12 hrs by Western blot method; format: functional, cell-based; how it was run: as §3
Mus musculus = experiment: Toxicity in NOD/SCID nude mouse xenografted with human Raji cells assessed as reduction in body weight at 15 to 30 mg/kg, ip administered once daily for 2 weeks measured every day during compound dosing; format: organism-based; settings: in vivo, 336 h
How it was run: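 NOD/SCID mice implanted subcutaneously in the underarm with 5 × 10^6 RAJI cells in 100 μL RPMI 1640 with 10% serum; tumours grown about 1 week, then mice randomized. Body weight recorded daily; organ weights taken at end.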

**Q.** Which ΔTm [1] does the source give for CN(C)CCCNc1c2ccccc2nc2c1oc1ccc(OCC3CCN(C)CC3)cc12 here?
**A.** 26.6 °C

**Q.** And the inhibition [2]?
**A.** > 80%

**Q.** And the Activity (Homo sapiens [3])?
**A.** Dose-dependent effect

**Q.** What about the Activity (Homo sapiens [4]) of the same molecule?
**A.** Active

**Q.** And the Activity (Homo sapiens [5])?
**A.** inactive

**Q.** And the IC50 (CCRF-CEM)?
**A.** 18.1 µM

**Q.** And the Activity (Homo sapiens [6])?
**A.** Dose-dependent effect

**Q.** And the Activity (Homo sapiens [7])?
**A.** Active

**Q.** And the Activity (Raji [8])?
**A.** Dose-dependent effect

**Q.** And the Activity (Raji [9])?
**A.** 18.1%

**Q.** What about the Activity (Raji [10]) of the same molecule?
**A.** 5.5%

**Q.** And the Activity (Raji [11])?
**A.** 19.4%

**Q.** And the Activity (Raji [12])?
**A.** 0.3%

**Q.** What about the Activity (Raji [13]) of the same molecule?
**A.** 12.2%

**Q.** What about the Activity (Raji [14]) of the same molecule?
**A.** 0%

**Q.** And the Activity (Raji [15])?
**A.** Dose-dependent effect

**Q.** And the Activity (Raji [16])?
**A.** Dose-dependent effect

**Q.** What about the Activity (Raji [17]) of the same molecule?
**A.** Active

**Q.** And the Activity (Raji [18])?
**A.** Active

**Q.** And the Activity (Raji [19])?
**A.** Active

**Q.** What about the Activity (Mus musculus) of the same molecule?
**A.** Non-Toxic

Reference: ChEMBL document CHEMBL4011629, “New Disubstituted Quindoline Derivatives Inhibiting Burkitt's Lymphoma Cell Proliferation by Impeding c-MYC Transcription” (J Med Chem, 2017)
